Screening results deposited in PubChem by The Scripps Research Institute Molecular Screening Center.
LYPLA1 inh = counter-screen for PME1 inhibitors: inhibitors of human LYPLA1. O75608. recombinant LYPLA1, FP-Rh probe fluorescence polarization. inhibition, % at 5.9 µM. actives 0.16% (n = 320,000);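 active = inhibition above the mean of all tested compounds plus 3 SD, set per campaign, cut at about 14% in these data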;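 also: inhibitors block serine hydrolase probe labeling of LYPLA1 so polarization falls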
Target sequence (O75608 whole entry, looked up): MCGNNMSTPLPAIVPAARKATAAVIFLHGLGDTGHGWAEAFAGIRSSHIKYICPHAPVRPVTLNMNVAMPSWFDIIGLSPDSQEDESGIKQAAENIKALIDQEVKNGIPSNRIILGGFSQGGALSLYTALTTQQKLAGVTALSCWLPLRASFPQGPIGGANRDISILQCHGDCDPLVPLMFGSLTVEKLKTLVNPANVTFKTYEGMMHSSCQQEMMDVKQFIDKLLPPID
Fam108B inh = Fam108B inhibition, counter-screen for RBBP9 inhibitors; recombinant Fam108B, FP-Rh probe fluorescence polarization; actives 0.33% (n = 300,000); AID 1947; inhibition, % at 9.51 µM;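 active = inhibition above the screen mean inhibition plus 3 SD, computed separately per campaign, cut at about 18% in these data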;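 also: inhibitors lower polarization as less probe binds the enzyme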
RBBP9 inh = inhibitors of human serine hydrolase RBBP9; AID 1515; inhibition, % at 7.94 µM; O75884; actives 0.2% (n = 220,000); recombinant RBBP9, FP-Rh probe fluorescence polarization;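 active = inhibition above the campaign mean of all tested compounds plus 3 SD, cut at about 14% in these data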
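Assay system: recombinant human RBBP9; Reagent: Serine-hydrolase probe FP-Rh, 375 nM pre-mixing; Doses: 7.94 µM single dose, 0.794% DMSO; Incubation: 30 min then 45 min, 25 °C; Detection: fluorescence polarization (mP), excitation 525 nm, emission 598 nm; Evaluation: percent inhibition from mP, scaled between DMSO and no-protein wells.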
LYPLA2 inh = counter-screen for PME1 inhibitors: inhibitors of human LYPLA2; O95372; recombinant LYPLA2, FP-Rh probe fluorescence polarization; inhibition, % at 5.9 µM; actives 0.38% (n = 320,000);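 active = inhibition above the screen-wide mean plus 3 SD, limit set per campaign, cut at about 26% in these data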
Target sequence (O95372 whole entry, looked up): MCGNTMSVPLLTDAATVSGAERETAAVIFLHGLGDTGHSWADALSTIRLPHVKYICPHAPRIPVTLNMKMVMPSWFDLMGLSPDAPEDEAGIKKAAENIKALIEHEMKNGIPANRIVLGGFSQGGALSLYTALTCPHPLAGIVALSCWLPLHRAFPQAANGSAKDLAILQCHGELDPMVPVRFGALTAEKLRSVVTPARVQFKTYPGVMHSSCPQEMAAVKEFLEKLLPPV
PAD4 inh = PAD4 (human) enzyme inhibition | Q9UM07 | recombinant PAD4, RCA probe fluorescence polarization | inhibition, % at 6.36 µM | actives 0.41% (n = 330,000) | AID 485272;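 active = percent inhibition above a cutoff equal to the mean of all tested compounds plus 3 SD, cut at about 15% in these data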
PME-1 primary = PME-1 (human) inhibition; recombinant PME-1, FP-Rh probe fluorescence polarization; inhibition, % at 5.9 µM; actives 0.53% (n = 320,000);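 active = inhibition above the campaign mean of all compounds plus 3 SD, cut at about 26% in these data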;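 also: competitive labeling of PME-1 active site by serine hydrolase directed probe; inhibitors block probe labeling so polarization falls and inhibition rises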
LYPLA2 confirm = LYPLA2 (human) inhibition, confirmation counter-screen; recombinant LYPLA2, FP-Rh probe fluorescence polarization; inhibition, % at 5.9 µM; actives 72% (n = 1,100); shares compounds with LYPLA2 inh;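 active = mean inhibition across replicates above the hit cutoff set in the primary screen, cut at about 26% in these data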;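 also: blocked labeling of the enzyme by serine hydrolase FP-Rh probe lowers polarization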
LYPLA2 ABPP = inhibitors of human LYPLA2. shares compounds with LYPLA2 inh. rhLYPLA2 in mouse brain proteome, gel ABPP FP-Rh. inhibition, % at 20 µM. actives 30% (n = 150). AID 652029;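 active = inhibition of LYPLA2 enzyme probe labeling above about 50%, limit read from the data; inactive = inhibition below that limit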;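 also: loss of FP-Rh probe labeling of the LYPLA2 gel band measured as band density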
Hits are given with their value; n = inactive; x = no result shown. Only some compounds are listed: those with a hit (about 1.3% of all), similar ones and a draw of the others.

SMILES	LYPLA1 inh	Fam108B inh	RBBP9 inh	LYPLA2 inh	PAD4 inh	PME-1 primary	LYPLA2 confirm	others
CCCOc1ccc(N2C(=O)CC(N3CCN(c4ccc([N+](=O)[O-])cc4)CC3)C2=O)cc1 (configuration not stated)	n	n	x	35	n	n	36
COc1cccc(NC(=O)CN2C(=O)CSc3ccc(S(=O)(=O)N4CCCCC4)cc32)c1	n	n	x	40	n	n	38
COc1ccccc1C1CC(c2ccc(Cl)cc2Cl)Nc2nc(N)nn21 (configuration not stated)	n	n	n	43	n	n	34
CC(=O)c1ccc(OCC(O)CN2CCN(CCN3C(=O)c4cccc5cccc(c45)C3=O)CC2)cc1 (configuration not stated)	n	n	n	53	n	n	59	LYPLA2 ABPP=n
CN(C(=O)COc1ccc([N+](=O)[O-])cc1)C1CCS(=O)(=O)C1 (configuration not stated)	n	n	n	31	n	n	n
O=C(c1ccco1)N1CCN(C(=S)Nc2cccc([N+](=O)[O-])c2)CC1	n	n	n	50	n	n	62	LYPLA2 ABPP=n
O=C(C1CCC(=O)N1Cc1ccccc1Cl)N1CCN(c2cccc(Cl)c2)CC1 (configuration not stated)	n	n	n	34	n	n	32
COc1ccc(C(=O)COc2ncnc3cc(Cl)ccc23)cc1	n	n	n	27	n	n	31
Cc1ccc(C(=O)Nc2ccc(N3CCN(C(=O)c4cccs4)CC3)cc2)c(Cl)c1	n	n	x	47	n	n	46
Cc1ccc(N2CC(C(=O)Nc3ccc(S(=O)(=O)Nc4nccc(C)n4)cc3)CC2=O)cc1 (configuration not stated)	n	n	n	n	n	n	x
O=[N+]([O-])c1ccc2c(c1Nc1ccccc1Cl)=NC1(CCCCC1)N=2	n	n	n	n	n	n	x
COc1ccc(S(=O)(=O)N2CCCCCC2)cc1C(=O)Nc1cc(C)ccn1	n	x	x	n	n	n	x
O=C(CCS(=O)(=O)Cc1ccccc1)N1CCN(c2ccc([N+](=O)[O-])cc2)CC1	n	n	n	n	n	n	x
O=C(C[n+]1cccc(NC(=O)c2ccccc2)c1)c1ccc(NC(=O)c2ccccc2)cc1	n	n	n	27	n	n	n
O=C(c1ccc(N2CCN(C(=O)c3ccccc3)CC2)cc1)c1cccc(F)c1	n	n	x	27	n	n	30
CC(=O)c1ccc(N2CCN(C(=O)CCCn3c(=S)[nH]c4cc5c(cc4c3=O)OCO5)CC2)cc1	n	n	n	52	n	n	51	LYPLA2 ABPP=n
CCN(CC)c1ccc(/C=C(\C#N)C(=O)NCc2ccccc2)cc1	n	n	n	n	n	n	x
CCOC(=O)C1=C(C)NC2=C(C1c1ccc([N+](=O)[O-])cc1)S(=O)(=O)c1ccccc12 (configuration not stated)	n	n	n	41	n	n	38
COc1ccc(-c2ccc(=O)n(Cc3ccc([N+](=O)[O-])cc3)n2)cc1	n	n	n	29	n	n	30
COc1ccc2c(c1)CCc1c(C(=O)N3CCOCC3)noc1-2	n	n	n	n	n	n	x
CCOC(=O)CSc1nnc(CSc2nc3sc4c(c3c(=O)[nH]2)CCC4)n1-c1ccccc1	n	n	n	57	n	n	51
CC1=NOC(=O)/C1=C\c1ccc(-c2ccc(Br)cc2)o1	x	x	n	x	x	x	x
O=C1c2ccccc2C(=O)N1n1cccc1	n	n	n	n	n	n	x
CC(=O)c1ccc(S(=O)(=O)N2CCC(C(=O)Nc3ncc(C)s3)CC2)cc1	x	x	x	x	n	x	x
CCOC(=O)C1=C(COC(=O)c2ccc(OC(C)C)cc2)NC(=O)NC1C (configuration not stated)	n	n	x	n	n	n	x
CCN(CCO)c1nc(NCc2ccccc2)c2cnn(C)c2n1	n	n	x	n	n	n	x
COc1ccc(NC(=O)CCc2nnc3ccc(N4CCC(C)CC4)nn23)cc1OC	n	n	x	n	n	n	x
